According to ChEMBL document CHEMBL1212904, “Discovery of pyrrole-indoline-2-ones as Aurora kinase inhibitors with a different inhibition profile” (J Med Chem, 2010):
Active and inactive are the calls of the source. The rule behind the calls is not given here.

Assays:
[1] = target: Epithelial discoidin domain-containing receptor 1 (Homo sapiens) (UniProt Q08345); assay: Inhibition of DDR1 at 1 uM by KINOMEscan binding assay
[2] = target: Muscle, skeletal receptor tyrosine-protein kinase (Homo sapiens) (UniProt O15146); assay: Inhibition of MUSK at 1 uM by KINOMEscan binding assay
[3] = target: Mitogen-activated protein kinase kinase kinase kinase 3 (Homo sapiens) (UniProt Q8IVH8); assay: Inhibition of MAP4K3 at 1 uM by KINOMEscan binding assay
Sequence of Mitogen-activated protein kinase kinase kinase kinase 3 (Homo sapiens) (Q8IVH8 whole entry): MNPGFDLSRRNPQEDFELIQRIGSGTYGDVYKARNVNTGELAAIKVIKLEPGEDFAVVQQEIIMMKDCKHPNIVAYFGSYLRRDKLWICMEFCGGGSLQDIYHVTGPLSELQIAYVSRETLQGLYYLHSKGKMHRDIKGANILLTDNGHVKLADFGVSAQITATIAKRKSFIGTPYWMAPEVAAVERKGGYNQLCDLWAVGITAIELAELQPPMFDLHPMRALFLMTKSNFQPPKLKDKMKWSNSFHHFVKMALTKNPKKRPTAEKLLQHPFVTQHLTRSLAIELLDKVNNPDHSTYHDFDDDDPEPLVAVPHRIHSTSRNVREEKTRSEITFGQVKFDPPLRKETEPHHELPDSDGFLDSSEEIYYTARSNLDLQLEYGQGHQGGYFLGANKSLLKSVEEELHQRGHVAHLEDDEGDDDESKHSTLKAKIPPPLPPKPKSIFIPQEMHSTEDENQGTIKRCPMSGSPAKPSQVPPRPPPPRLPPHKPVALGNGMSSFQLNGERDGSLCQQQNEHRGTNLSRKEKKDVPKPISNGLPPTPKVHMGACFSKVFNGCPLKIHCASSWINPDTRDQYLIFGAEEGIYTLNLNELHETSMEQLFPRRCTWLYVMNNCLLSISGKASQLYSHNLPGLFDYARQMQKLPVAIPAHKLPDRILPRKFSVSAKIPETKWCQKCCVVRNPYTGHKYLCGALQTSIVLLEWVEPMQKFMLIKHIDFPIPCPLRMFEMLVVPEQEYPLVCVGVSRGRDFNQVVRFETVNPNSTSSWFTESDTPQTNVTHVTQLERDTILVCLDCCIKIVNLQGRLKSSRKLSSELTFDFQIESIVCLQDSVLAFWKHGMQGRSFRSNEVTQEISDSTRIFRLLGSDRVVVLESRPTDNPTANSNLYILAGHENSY

[4] = target: PI3K p110 beta/p85 alpha (Homo sapiens) (UniProt P27986+P42338); assay: Inhibition of PI3K (p110beta/p85-alpha) at 1 uM by radiometric method; format: protein-complex assay
Sequence of PI3K p110 beta/p85 alpha (Homo sapiens) (P27986 2-724 limits assumed): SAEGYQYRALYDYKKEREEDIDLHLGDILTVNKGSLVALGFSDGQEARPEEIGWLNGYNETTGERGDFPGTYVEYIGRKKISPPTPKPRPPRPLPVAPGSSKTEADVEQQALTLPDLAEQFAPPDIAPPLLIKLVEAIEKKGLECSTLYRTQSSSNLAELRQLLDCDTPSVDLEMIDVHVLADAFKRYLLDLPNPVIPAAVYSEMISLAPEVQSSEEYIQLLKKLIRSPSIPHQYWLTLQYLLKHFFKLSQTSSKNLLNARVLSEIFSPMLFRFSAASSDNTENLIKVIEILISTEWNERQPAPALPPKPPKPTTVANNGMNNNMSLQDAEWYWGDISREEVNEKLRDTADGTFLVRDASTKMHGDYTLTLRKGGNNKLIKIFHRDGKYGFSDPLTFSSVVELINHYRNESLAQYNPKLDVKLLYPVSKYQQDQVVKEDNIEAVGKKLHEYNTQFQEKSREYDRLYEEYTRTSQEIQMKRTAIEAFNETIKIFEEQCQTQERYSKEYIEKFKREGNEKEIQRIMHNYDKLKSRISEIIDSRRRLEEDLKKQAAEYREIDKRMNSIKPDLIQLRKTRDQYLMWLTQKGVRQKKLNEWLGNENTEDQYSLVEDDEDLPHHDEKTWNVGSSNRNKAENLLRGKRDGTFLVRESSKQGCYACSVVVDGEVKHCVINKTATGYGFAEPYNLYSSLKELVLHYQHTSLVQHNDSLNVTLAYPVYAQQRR
Sequence of PI3K p110 beta/p85 alpha (Homo sapiens) (P42338 whole entry partner): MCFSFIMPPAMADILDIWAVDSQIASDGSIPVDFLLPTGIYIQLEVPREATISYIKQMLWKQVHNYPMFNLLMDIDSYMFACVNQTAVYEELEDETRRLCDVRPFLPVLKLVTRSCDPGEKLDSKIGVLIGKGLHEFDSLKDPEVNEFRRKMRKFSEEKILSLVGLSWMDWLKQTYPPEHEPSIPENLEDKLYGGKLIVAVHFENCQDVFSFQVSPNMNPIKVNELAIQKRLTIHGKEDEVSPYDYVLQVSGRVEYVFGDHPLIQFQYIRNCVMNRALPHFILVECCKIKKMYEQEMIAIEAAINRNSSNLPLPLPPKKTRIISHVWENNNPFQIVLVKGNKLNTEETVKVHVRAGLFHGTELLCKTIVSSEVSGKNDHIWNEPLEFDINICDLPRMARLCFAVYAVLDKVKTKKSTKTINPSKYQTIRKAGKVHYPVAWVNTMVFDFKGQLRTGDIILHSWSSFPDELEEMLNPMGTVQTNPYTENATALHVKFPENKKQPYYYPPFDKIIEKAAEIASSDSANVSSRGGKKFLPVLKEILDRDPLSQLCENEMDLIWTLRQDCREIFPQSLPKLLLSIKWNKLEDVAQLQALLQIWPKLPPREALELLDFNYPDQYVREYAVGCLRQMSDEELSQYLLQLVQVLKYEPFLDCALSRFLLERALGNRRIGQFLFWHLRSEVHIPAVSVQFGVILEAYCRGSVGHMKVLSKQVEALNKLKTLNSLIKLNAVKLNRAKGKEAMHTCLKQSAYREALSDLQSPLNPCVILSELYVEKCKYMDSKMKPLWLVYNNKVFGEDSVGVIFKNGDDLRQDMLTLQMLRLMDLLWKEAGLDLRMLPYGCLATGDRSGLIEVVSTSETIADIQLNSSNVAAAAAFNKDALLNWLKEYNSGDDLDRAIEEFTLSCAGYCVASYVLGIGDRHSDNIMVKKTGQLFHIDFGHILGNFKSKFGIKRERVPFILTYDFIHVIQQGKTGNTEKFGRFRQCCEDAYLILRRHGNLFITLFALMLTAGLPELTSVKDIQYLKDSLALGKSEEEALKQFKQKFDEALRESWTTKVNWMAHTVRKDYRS

HT-29 = assay: Antiproliferative activity against human HT-29 cells after 72 hrs by cell titer 96 assay; format: functional, cell-based; conditions: HT-29, 72 h
HCT-116 [5] = assay: Antiproliferative activity against human HCT116 cells after 72 hrs by [3H]thymidine incorporation assay; format: functional, cell-based
[6] = target: Proto-oncogene tyrosine-protein kinase receptor Ret (Homo sapiens) (UniProt P07949); assay: Inhibition of RET at 1 uM by KINOMEscan binding assay
[7] = target: Macrophage colony-stimulating factor 1 receptor (Homo sapiens, UniProt P07333); conditions: 1 uM
[8] = target: Serine/threonine-protein kinase mTOR (Homo sapiens) (UniProt P42345); assay: Inhibition of mTOR at 1 uM by radiometric method
[9] = target: T1, Mast/stem cell growth factor receptor Kit (Homo sapiens, UniProt P10721); assay: Inhibition of c-Kit by radiometric method
T1 sequence (P10721 whole entry): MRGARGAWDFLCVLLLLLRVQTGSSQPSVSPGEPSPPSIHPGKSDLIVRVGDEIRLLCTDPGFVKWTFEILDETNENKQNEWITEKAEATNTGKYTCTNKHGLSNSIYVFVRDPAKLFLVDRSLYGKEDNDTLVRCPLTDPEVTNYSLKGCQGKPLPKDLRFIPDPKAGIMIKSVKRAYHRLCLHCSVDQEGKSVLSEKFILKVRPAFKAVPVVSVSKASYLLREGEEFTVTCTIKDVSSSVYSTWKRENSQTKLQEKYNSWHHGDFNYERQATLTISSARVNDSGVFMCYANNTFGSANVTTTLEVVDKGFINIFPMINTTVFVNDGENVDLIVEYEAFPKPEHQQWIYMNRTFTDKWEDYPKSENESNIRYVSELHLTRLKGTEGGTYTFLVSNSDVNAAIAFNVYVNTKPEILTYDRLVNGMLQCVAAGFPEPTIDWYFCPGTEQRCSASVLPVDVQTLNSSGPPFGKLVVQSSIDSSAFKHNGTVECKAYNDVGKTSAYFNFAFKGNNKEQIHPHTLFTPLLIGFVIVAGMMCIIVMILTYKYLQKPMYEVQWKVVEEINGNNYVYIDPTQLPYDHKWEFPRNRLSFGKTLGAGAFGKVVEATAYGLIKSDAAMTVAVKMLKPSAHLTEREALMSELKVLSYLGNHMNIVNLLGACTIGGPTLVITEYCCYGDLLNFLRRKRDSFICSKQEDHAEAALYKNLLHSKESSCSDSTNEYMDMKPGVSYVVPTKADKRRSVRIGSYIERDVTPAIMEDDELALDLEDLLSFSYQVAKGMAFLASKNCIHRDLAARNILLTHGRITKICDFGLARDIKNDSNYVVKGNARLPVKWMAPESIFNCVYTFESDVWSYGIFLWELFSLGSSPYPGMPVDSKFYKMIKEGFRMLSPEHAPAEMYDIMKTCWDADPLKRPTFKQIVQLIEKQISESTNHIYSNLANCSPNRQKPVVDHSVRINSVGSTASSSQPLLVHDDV

[10] = target: Tyrosine-protein kinase Lck (Homo sapiens) (UniProt P06239); assay: Inhibition of LCK at 1 uM by KINOMEscan binding assay
[11] = target: Tyrosine-protein kinase ABL1 (Homo sapiens) (UniProt P00519); assay: Inhibition of ABL1 at 1 uM by radiometric method
[12] = target: T1, Mast/stem cell growth factor receptor Kit; assay: Inhibition of c-Kit at 1 uM by radiometric method
[13] = target: ALK tyrosine kinase receptor (Homo sapiens) (UniProt Q9UM73); assay: Inhibition of ALK at 1 uM by radiometric method
[14] = target: Platelet-derived growth factor receptor beta (Homo sapiens, UniProt P09619); assay: Inhibition of PDGFRbeta at 1 uM by radiometric method
[15] = target: 3-phosphoinositide-dependent protein kinase 1 (Homo sapiens) (UniProt O15530); assay: Inhibition of PDK1 at 1 uM by radiometric method
[16] = target: Hepatocyte growth factor receptor (Homo sapiens) (UniProt P08581); assay: Inhibition of c-Met at 1 uM by radiometric method
Sequence of Hepatocyte growth factor receptor (Homo sapiens) (P08581 whole entry, canonical isoform): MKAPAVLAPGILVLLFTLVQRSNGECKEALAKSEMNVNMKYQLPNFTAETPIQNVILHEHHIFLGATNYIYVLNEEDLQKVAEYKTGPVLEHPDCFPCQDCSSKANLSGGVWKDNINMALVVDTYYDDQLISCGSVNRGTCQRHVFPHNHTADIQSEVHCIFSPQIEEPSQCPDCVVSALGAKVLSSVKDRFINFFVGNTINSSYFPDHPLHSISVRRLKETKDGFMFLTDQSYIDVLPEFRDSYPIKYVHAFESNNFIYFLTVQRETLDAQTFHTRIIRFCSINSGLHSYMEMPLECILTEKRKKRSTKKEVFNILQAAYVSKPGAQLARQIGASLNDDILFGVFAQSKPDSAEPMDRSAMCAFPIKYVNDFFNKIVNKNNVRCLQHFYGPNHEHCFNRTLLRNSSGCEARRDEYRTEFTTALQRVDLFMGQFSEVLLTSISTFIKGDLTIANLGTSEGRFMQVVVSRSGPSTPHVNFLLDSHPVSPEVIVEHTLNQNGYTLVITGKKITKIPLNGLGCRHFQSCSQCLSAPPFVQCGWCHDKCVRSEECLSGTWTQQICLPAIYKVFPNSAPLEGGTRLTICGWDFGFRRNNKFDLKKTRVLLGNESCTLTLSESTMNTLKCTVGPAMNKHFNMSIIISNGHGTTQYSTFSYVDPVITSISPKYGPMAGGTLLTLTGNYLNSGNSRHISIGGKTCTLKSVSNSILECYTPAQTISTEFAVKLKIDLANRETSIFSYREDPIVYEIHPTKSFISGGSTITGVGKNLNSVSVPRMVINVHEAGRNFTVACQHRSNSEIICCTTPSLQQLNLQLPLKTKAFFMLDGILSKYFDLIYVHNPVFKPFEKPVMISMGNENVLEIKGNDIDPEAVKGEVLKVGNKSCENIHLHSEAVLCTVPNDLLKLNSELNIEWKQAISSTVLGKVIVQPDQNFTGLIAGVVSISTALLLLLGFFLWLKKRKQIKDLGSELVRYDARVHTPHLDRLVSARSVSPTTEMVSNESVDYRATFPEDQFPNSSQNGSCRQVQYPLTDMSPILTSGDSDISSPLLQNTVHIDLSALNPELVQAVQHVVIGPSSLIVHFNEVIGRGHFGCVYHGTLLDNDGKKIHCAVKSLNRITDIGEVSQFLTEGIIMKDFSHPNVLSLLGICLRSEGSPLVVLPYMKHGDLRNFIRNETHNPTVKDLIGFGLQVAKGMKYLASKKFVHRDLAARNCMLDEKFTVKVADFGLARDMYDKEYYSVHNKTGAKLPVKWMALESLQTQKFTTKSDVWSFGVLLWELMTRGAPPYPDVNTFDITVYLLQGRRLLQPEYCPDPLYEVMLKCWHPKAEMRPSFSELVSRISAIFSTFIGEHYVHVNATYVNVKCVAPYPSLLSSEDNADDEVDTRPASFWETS

[17] = target: Phosphorylase b kinase gamma catalytic chain, skeletal muscle/heart isoform (Homo sapiens) (UniProt Q16816); assay: Inhibition of PHKG1 at 1 uM by KINOMEscan binding assay
HeLa = assay: Antiproliferative activity against human HeLa cells after 72 hrs by cell titer 96 assay; format: functional, cell-based
Aurora kinase A = target: T2, Aurora kinase A (Homo sapiens, UniProt O14965); assay: Inhibition of recombinant aurora A
T2 sequence (O14965 whole entry): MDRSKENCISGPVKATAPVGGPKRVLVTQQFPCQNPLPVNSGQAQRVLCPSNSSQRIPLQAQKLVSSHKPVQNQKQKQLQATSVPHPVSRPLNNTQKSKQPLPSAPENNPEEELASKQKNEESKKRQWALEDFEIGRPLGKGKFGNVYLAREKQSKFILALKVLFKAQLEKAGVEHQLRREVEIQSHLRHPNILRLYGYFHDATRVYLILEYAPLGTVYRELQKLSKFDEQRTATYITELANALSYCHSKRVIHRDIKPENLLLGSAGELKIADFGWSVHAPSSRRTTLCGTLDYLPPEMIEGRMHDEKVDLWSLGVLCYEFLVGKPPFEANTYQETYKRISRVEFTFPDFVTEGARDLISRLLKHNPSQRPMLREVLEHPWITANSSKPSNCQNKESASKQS

Aurora kinase B = Aurora kinase B (Homo sapiens, UniProt Q96GD4); assay: Inhibition of recombinant aurora B
[18] = target: Vascular endothelial growth factor receptor 2 (Homo sapiens, UniProt P35968); assay: Inhibition of VEGFR2 by radiometric method
[19] = target: Receptor-type tyrosine-protein kinase FLT3 (Homo sapiens, UniProt P36888); assay: Inhibition of FLT3 by radiometric method
HCT-116 [20] = assay: Cell cycle arrest in human HCT116 cells assessed as increase of tetraploid 4N DNA at 4 uM after 24 hrs by flow cytometry; format: functional, cell-based
Outline: (§1)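 HCT-116 cells exposed to 4 μM for 24 h, then trypsinized, PBS-washed, fixed in ice-cold 70% ethanol at -20 °C overnight. Cells were washed twice in PBS and stained 30 min in PBS with 2 μg/mL RNase A and 5 μg/mL propidium iodide. DNA content was read by flow cytometry to score 4 N and ≥8 N populations.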

HCT-116 [21] = assay: Cell cycle arrest in human HCT116 cells assessed as increase of multinucleated octoploid 8 N DNA at 4 uM after 24 hrs by flow cytometry; format: functional, cell-based
Outline: as §1

| Structure (SMILES) | residual activity [1] | residual activity [2] | residual activity [3] | inhibition [4] | IC50 (HT-29) | residual activity [6] | inhibition [7] | inhibition [8] | IC50 [9] | residual activity [10] | inhibition [12] | inhibition [13] | inhibition [14] | inhibition [15] | inhibition [16] | residual activity [17] | further results |
| --- | --- | --- | --- | --- | --- | --- | --- | --- | --- | --- | --- | --- | --- | --- | --- | --- | --- |
| CCOC(=O)CCc1c(/C=C2\C(=O)Nc3ccc(NS(=O)(=O)c4ccccc4)cc32)[nH]c2c1C(=O)CCC2 | < 10% | < 10% | < 10% | 1% | 3.23 µM | < 10% | 34% | 9% | > 1 µM | < 10% | 41% | 80% | 47% | 24% | 32% | < 10% | IC50 (HCT-116 [5]): 1.02 µM; inhibition [11]: 31% |
| CN(C)CCCc1c(/C=C2\C(=O)Nc3ccc(NS(=O)(=O)c4ccccc4)cc32)[nH]c2c1C(=O)CCC2 | < 10% | < 10% | < 10% | -2% | 2.97 µM | < 10% | 56% | 25% | < 1 µM | < 10% | 65% | 85% | 70% | 11% | 32% | < 10% | IC50 (HeLa): 7.8 µM; IC50 (Aurora kinase A): 2.19 µM; IC50 (Aurora kinase B): 0.235 µM; IC50 [18]: < 1 µM; IC50 [19]: < 1 µM; Activity (HCT-116 [20]): Active; Activity (HCT-116 [21]): Active |
